Broadly, the Cmax is the maximum level reached in the sampled fluid or tissue. What is called IC50 is the midpoint of a concentration-inhibition curve. A higher IC50 goes with a need for much substance.

T1 sequence (Q05941 whole entry): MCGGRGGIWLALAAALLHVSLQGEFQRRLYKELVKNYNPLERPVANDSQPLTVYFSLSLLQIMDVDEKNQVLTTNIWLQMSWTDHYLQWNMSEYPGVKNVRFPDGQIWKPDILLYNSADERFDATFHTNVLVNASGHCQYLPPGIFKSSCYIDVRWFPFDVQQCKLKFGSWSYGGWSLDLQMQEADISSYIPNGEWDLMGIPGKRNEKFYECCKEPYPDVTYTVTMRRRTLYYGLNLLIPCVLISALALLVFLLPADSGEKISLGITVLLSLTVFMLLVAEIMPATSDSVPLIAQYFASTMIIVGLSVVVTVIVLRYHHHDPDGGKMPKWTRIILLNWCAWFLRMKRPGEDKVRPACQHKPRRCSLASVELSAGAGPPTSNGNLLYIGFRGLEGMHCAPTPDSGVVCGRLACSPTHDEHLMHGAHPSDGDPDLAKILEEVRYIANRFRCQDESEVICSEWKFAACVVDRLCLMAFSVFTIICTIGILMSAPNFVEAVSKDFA

System in the first data set: not listed separately
Nature of the data set: Cmax wa determined in rat plasma at 30 mg/kg after po administration. Type of data set: ADME, organism-based. Further details: dose 30 mg/kg, route oral. In a few lines:
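Rats were dosed orally at 30 mg/kg. The read-out was the peak plasma concentration (Cmax), reported in ng/mL.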
The molecule `c1ccc2sc(CCC3CN4CCC3CC4)cc2c1` (stereo in doubt; 16b) showed a maximum concentration (Cmax) of 450 ng/mL. On the same count and under the same terms, with `O=C(CC1CN2CCC1CC2)c1cc2ccccc2s1` (stereo in doubt; 15b) the figure was 270 ng/mL.

The next data set has as its target T1, Neuronal acetylcholine receptor subunit alpha-7 (Rattus norvegicus, UniProt Q05941). Nature of the data set: Binding affinities for the alpha 7 nicotinic acetylcholine receptor was determined in PC12 cells. Type of data set: cell-based, PC-12.
In turn, `c1ccc2cc(COC3CN4CCC3CC4)ccc2c1` (configuration not stated) gave an IC50 of 0.15 µM.

In the case of `c1ccc2c(COC3CN4CCC3CC4)cccc2c1` (configuration not stated), the IC50 worked out at 0.73 µM.

In a further data set the target is T1, Neuronal acetylcholine receptor subunit alpha-7. Nature of the data set: Alpha 7 nicotinic acetylcholine receptor binding activity in PC12 cells. The data set is classed as cell-based, PC-12.
The molecule `c1ccc2sc(CC3CN4CCC3CC4)cc2c1` (configuration not stated) yielded a half-maximal inhibitory concentration (IC50) of 0.11 µM.

Molecule `c1ccc2sc(COC3CN4CCC3CC4)cc2c1` (configuration not stated) gave a half-inhibitory concentration (IC50) of 0.059 µM. Same read-out and setting: with `c1ccc2sc(CCC3CN4CCC3CC4)cc2c1` (single isomer, unassigned; (+)) the figure was 0.065 µM; with `c1ccc2sc(CCCC3CN4CCC3CC4)cc2c1` (configuration not stated), 0.37 µM. As to `c1ccc2sc(CO[C@@H]3CN4CCC3CC4)cc2c1`, the IC50 was determined as 0.026 µM.

With `O=C(CC1CN2CCC1CC2)c1cc2ccccc2s1` (single isomer, unassigned; (+)), the IC50 was 0.13 µM. For the molecule `c1ccc2sc(CCC3CN4CCC3CC4)cc2c1` (stereo in doubt; 16b), the IC50 amounted to 0.023 µM. `O=C(c1cc2ccccc2s1)C1CN2CCC1CC2` (configuration not stated) yielded an IC50 of 0.95 µM.

`O=C(CC1CN2CCC1CC2)c1cc2ccccc2s1` (stereo in doubt; 15b) showed an IC50 of 0.15 µM. The same measure, in the same setting: to `COc1ccc(Cc2cccnc2-c2cccnc2)c(OC)c1` belongs 0.76 µM.

Molecule `c1ccc2sc(CO[C@H]3CN4CCC3CC4)cc2c1` showed an IC50 of 0.515 µM. Still for that read-out and setting: with `O=C(CC1CN2CCC1CC2)c1cc2ccccc2s1` (single isomer, unassigned; (-)) the figure was 0.17 µM; with `c1ccc2sc(CCC3CN4CCC3CC4)cc2c1` (stereo in doubt; (-)-16b), 0.22 µM.

Values taken from ChEMBL document CHEMBL1146809, “(+)-3-[2-(Benzo[b]thiophen-2-yl)-2-oxoethyl]-1-azabicyclo[2.2.2]octane as potent agonists for the alpha7 nicotinic acetylcholine receptor” (Bioorg Med Chem Lett, 2004).
